Results as given in the EternaBench riboswitch data.

Tested on: MS2 coat protein
Test: apparent Kd, MS2 coat protein; higher = weaker binding; RNA-MaP array; theophylline 2 mM where present
How it was run: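 Green signal was scaled to red-channel RNA signal and control-cluster median Fmax, and the apparent Kd was taken as the median of filtered per-cluster binding-curve fits. The binding series used SNAP-549-labelled MS2 coat protein from 0.7 or 1.5 nM, doubling to 3 µM, on designs transcribed by stalled E. coli RNA polymerase on Illumina sequencing-chip clusters. Each series ran without and then with constant ligand in 100 mM Tris-HCl pH 7.5, 80 mM KCl, 4 mM MgCl2, BSA, DTT, yeast tRNA and Tween-20.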

[1] = designed as: ON switch for theophylline, no ligand
[2] = ligand present: theophylline, designed as: ON switch for theophylline
[3] = designed as: OFF switch for theophylline, no ligand
[4] = ligand present: theophylline, designed as: OFF switch for theophylline

Sequence	apparent Kd [1]	apparent Kd [2]	apparent Kd [3]	apparent Kd [4]
UAUAUAAUAACAGAUACCAGCGUGUUAUAAAACAUGAGGAUCACCCAUGUAGUGAUCAAGCGCCCUUGGCAGCUGGUAUUAUAUA	72.2 nM	146 nM	–	–
ACGACGCAUAGUGAUACCAGCACAACAUGAGGAUCACCCAUGUCACUUAUGUAGUAAUAAUGCCCUUGGCAGCACUAUGCGUCAG	55.2 nM	65.6 nM	–	–
AGACAUGAGGAUCACCCAUGUAGUAUGGAUACCAGAUCCAGAUUUAUCCCUUGGCAGCUGUGGUACAGCGUUGGAUCGCUCCUAG	–	–	26.5 nM	–
AUAACAUGAGGAUCACCCAUGUAGAGUGAUACCAGACUAUGUAAUGUCCCUUGGCAGCACAAGUAAAGUUAUAAAUAAUGAUAGA	157 nM	27.2 nM	–	–
AGUACUCGAACGGAUACCAGCCGGACAUGAGGAUCACCCAUGUCCUACCUAUGUUCGGUUGGCCCUUGGCAGCCGUUCGUGUACA	215 nM	51 nM	–	–
UAUAACAUGAGGAUCACCCAUGUAAGUGAUACCAGAUAAAUAAUAGUCCCUUGGCAGCAUAUUGGGAAAGUGUAUAAUAUAUAUU	52.2 nM	57 nM	–	–
AUCUGUAUGUUUUCGUGUUUUAUUACAGAUACCAGACUAUACGUUGUCCCUUGGCAGCUGGAUGACAUGAGGAUCACCCAUGUUG	–	–	33.5 nM	36.6 nM
AGCGACAUGCGUGAUACCAGCUACAUGAGGAUCACCCAUGUAAGUAGGAAACUACUGUGUAGCCCUUGGCAGCACAGUGCAUGUC	–	–	9.48 nM	26.6 nM
AGCACACAUCCUGAUACCAGAGACAUGAGGAUCACCCAUGUCCGAUCGUCCUGCCUCAGACUCCCUUGGCAGCAGGAUGUGUGCU	–	–	13.1 nM	32.4 nM
ACAUGAGGAUCACCCAUGUUCCUCAUUGAUACCAGUGAAAGAAGACGCCCUUGGCAGCGAGAAGAAGAAGAAGAAGUUUUUUUUU	–	–	606 nM	1340 nM
GAACAUGAGGAUCACCCAUGUAAAACAGAUACCAGUGAUAUAAUACACCCUUGGCAGCUGAAGCUGAAUAAUAAUUCCCUCAAGC	14.8 nM	16.4 nM	–	–
AGUCUAUGGAGAGAUACCAGUGAGAGCCAUAGACAUGAGGAUCACCCAUGUGACAUGGAUCACCCUUGGCAGCUCAACGAGCUCU	126 nM	20.2 nM	–	–
AAAACACAUGAGGAUCACCCAUGUCGUGAUACCAGUCAACAUGAGGACCCUUGGCAGCAUAAAAUGGGUAACAUGAGGAUAACCC	–	–	89.6 nM	146 nM
AGUGUUGUAACUGAUACCAGACCUUUGCUUAUACAUGAGGAUCACCCAUGUAAAAUGGCGGUCCCUUGGCAGCAGAGAAGACGCA	40.1 nM	12.2 nM	–	–
GAGCUGAUGUAGAAAUUUUAUUUAUGAGAUACCAGUACAGAAAUGUACCCUUGGCAGCUCAAUUUUACAUGAGGAUCACCCAUGU	–	–	12.1 nM	13.4 nM
ACGACAUGAGGAUCACCCAUGUAAGGUGAUACCAGACGAAGUAAUGUCCCUUGGCAGCACAAGCAUAGUUGCGAUUAUUGUACGA	438 nM	158 nM	–	–

Sequence	apparent Kd [1]	apparent Kd [2]	apparent Kd [3]	apparent Kd [4]
GAUACCAUGAUCCUCCUGGUAUCGGCUGAUACCAGCCAGCUGACUGGCCCUUGGCAGCAGCAUACAUGAGGAUCACCCAUGUUAA	88.3 nM	267 nM	–	–
GAUGAAGUAACUGAUACCAGUGUACUGACAUGAGGAUCACCCAUGUUGGGUUUUGUUGUACACCCUUGGCAGCAGAAUCUUUAUC	–	–	52.3 nM	84.9 nM
GGUGGCGGGACUGAUACCAGCCACCACCGAUAGACCACAUGAGGAUCACCCAUGUUGGGUGGCCCUUGGCAGCAGUCUUGCUGCU	542 nM	630 nM	–	–
GCGAUACGUACUGAUACCAGAGACAUGAGGAUCACCCAUGUCCCAUGAUCAUACCUCAGACUCCCUUGGCAGCAGGAUAAGUGAG	–	–	11.2 nM	18.3 nM
AUUAAUAGUUGUGAUACCAGACGAACAUGAGGAUCACCCAUGUAACUUAAGAGUGUUGAUGUCCCUUGGCAGCACUGUUUAGUUA	108 nM	87.8 nM	–	–
UUUGAUAGGACAGAUACCAGCGUGUUGUUGAACAUGAGGAUCACCCAUGUAGUGAUCAGGCGCCCUUGGCAGCUGGUUUGUUAGG	416 nM	347 nM	–	–
UGGGCAUACAUGAGGAUCACCCAUGUAGAUACCAGCACUAGCCUGUGCCCUUGGCAGCUAACCGGGUCGAGAACUUAGUGCUCCU	–	–	11.8 nM	52.7 nM
ACAUGAAGAACAGCGGUGGGCGCGCUCGAUACCAGUACUUUAAAAUACCCUUGGCAGCGACAUGAGGAUCACCCAUGUGAGAUGA	–	–	15.3 nM	28.6 nM
UGACAUUGCUCAGAUACCAGACGUGAGGAUCACCCACGUGCCAACAUGAGGAUCACCCAUGUCCCUUGGCAGCUGAGCAAUGUCU	–	–	15.7 nM	183 nM
CUGCCAUGCAGAGAUACCAGUGAGCUCAAAACAUGAGGAUCACCCAUGUAAAUUGCCGAUCACCCUUGGCAGCUCUGCAUGGCAG	9.78 nM	7.84 nM	–	–
CAUACUUUAGUAUGUUAUGUGGACAGUGAUACCAGAUACGAAAGUAUCCCUUGGCAGCACAACAUGAGGAUCACCCAUGUAAUUU	26.1 nM	15.6 nM	–	–
CCGCCCACGAAUGAUACCAGCUAAAAUCAUGUACCAGACACAUGAGGAUCACCCAUGUAAAGCCCUUGGCAGCGUACGCCACCCG	–	–	23.5 nM	26.4 nM
GUAAAUGUGACGGAUACCAGCGUGUUGUAGAACAUGAGGAUCACCCAUGUAGUGAUCAUGCGCCCUUGGCAGCUGGUAUGUUUGU	474 nM	841 nM	–	–
AUGUCAUUGGUGUAGCUGUGAAGUGGCGAUACCAGCGUGGAAACACGCCCUUGGCAGCGCCAAAACAUGAGGAUCACCCAUGUUA	–	–	22.3 nM	156 nM
CGGUUUGUGAUGGAUACCAGCAGAGUGAAUGUUUAUCCUGACAUGAGGAUCACCCAUGUGUGCCCUUGGCAGCUGUUGUGGGCUG	–	–	63.5 nM	89.4 nM
